The values below come from ChEMBL document CHEMBL1255528, “Chemical investigation of drug-like compounds from the Australian tree, Neolitseadealbata” (Bioorg Med Chem Lett, 2010).

Where a name gives a salt, the structure may show the parent alone.

The test system of one data set is A549. Nature of the data set: Cytotoxicity against human A549 cells after 72 hrs by alamar blue assay. The format is functional, cell-based. The following applies: A549, 72 h. In outline: (§1)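 Screened across a human panel: A549 lung adenocarcinoma, HeLa cervical adenocarcinoma, MCF-7 breast, LNCaP and PC3 prostate, plus non-cancer HEK 293 embryonic kidney and NFF neonatal foreskin fibroblasts. IC50 reported as mean ± SD of two independent experiments.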

In the next data set the test system is HeLa. Nature of the data set: Cytotoxicity against human HeLa cells after 72 hrs by alamar blue assay. The format is functional, cell-based. In outline: as §1
For data set [1], the system named is MCF7. Nature of the data set: Cytotoxicity against human MCF7 cells after 72 hrs by alamar blue assay. The format is functional, cell-based. The following applies: MCF7, 72 h. In outline: as §1
A further data set relates to LNCaP. Nature of the data set: Cytotoxicity against human LNCAP cells after 72 hrs by alamar blue assay. Type of data set: functional, cell-based. In outline:
as §1
On the technique in general: Resazurin is reduced to fluorescent resorufin, in cell work by metabolically active cells.

Another data set deals with PC-3. The data set is described as follows: Cytotoxicity against human PC3 cells after 72 hrs by alamar blue assay. The format is functional, cell-based. The following applies: PC-3, 72 h. In outline:
as §1

A short description of data set [2]: Cytotoxicity against HEK cells after 72 hrs by alamar blue assay. The following applies: Homo sapiens, HEK293, 72 h. Type of data set: cell-based. In a few lines: as §1
Data set [3] deals with NFF. Nature of the data set: Cytotoxicity against human NFF after 72 hrs by alamar blue assay. The format is cell-based. In a few lines:
as §1

Data set [4] has as its system MCF7. The data set is described as follows: Cytotoxicity against human MCF7 cells at 100 uM after 72 hrs by alamar blue assay. The format is functional. The following applies: MCF7, 72 h. In outline: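 Single-concentration screen on MCF-7 breast cancer cells within the same human cell-line panel. Percent growth inhibition calculated at the one test concentration rather than as an IC50.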

The nature of data set [5]: Cytotoxicity against HEK cells at 100 uM after 72 hrs by alamar blue assay. Type of data set: cell-based, HEK293. The following applies: human; for cytotoxicity at 72 h, 100 µM: HEK cells, read-out: INH. In a few lines: (§2)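 Non-cancer human cell lines, human embryonic kidney 293 (HEK 293) and neonatal foreskin fibroblasts (NFF), screened in parallel with a panel of five cancer lines. Growth inhibition is reported as percent inhibition at a single test concentration of 100.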

The nature of data set [6]: (§3) Cytotoxicity against human NFF at 100 uM after 72 hrs by alamar blue assay. Type of data set: cell-based. The following applies: NFF cells, read-out: INH. In outline: as §2
The subject of data set [7] is NFF. The data set is described as §3. The format is cell-based. The following applies: nff, 72 h, 100 µM. In outline: as §2

Take `Oc1ccc2c(c1)-c1c3c(cc4c1[C@@H](C2)NCC4)OCO3`: the IC50 in the data set on A549 was 28.2 µM; in the data set on HeLa it was 4 µM; in the data set on MCF7 [1], 27.4 µM; in the data set on LNCaP, 13.8 µM; in the data set with PC-3, 23 µM; in data set [2], 59.7 µM. Besides, in the data set with NFF [3], the IC50 was determined as 42.6 µM.

For the molecule `CN1CCc2cc3c(c4c2[C@H]1Cc1ccccc1-4)OCO3`, the IC50 with A549 stood at 3.4 µM; in the data set with HeLa, 16.6 µM; in the data set with MCF7 [1], 17.7 µM; with LNCaP, 12.7 µM; with PC-3, 7.7 µM; in [2] it was 15.9 µM. In the data set on NFF [3], this molecule returned an IC50 of 15.2 µM.

Consider `COc1cc2c(cc1O)C[C@@H]1NCCc3cc4c(c-2c31)OCO4`, for which the IC50 with A549 was 16 µM; in the data set with HeLa, 28.1 µM; in the data set with LNCaP, 27.4 µM; in the data set on PC-3 it was 36.4 µM; with NFF [3], greater than 100 µM. The molecule also came in with an inhibition at 100 µM with MCF7 [4] of 52%. Besides, the cytotoxicity at 72 h, 100 µM in data set [5] stood at 55%.

On to `COc1cc2c(cc1O)C[C@@H]1NCCc3cc(O)c(OC)c-2c31`, for which the half-inhibitory concentration (IC50) (in the data set with A549; in the data set with HeLa; in the data set on MCF7 [1]; with LNCaP; in the data set with PC-3; in data set [2]) was greater than 100 µM each time. For the same molecule, in the data set with NFF [3], the IC50 was greater than 100 µM.

For the molecule `COc1cc2c(cc1O)C[C@H]1c3c(cc(O)c(OC)c3-2)CCN1C`, the IC50 (in the data set with A549; in the data set with HeLa; with MCF7 [1]; in the data set on LNCaP; in the data set on PC-3; in data set [2]) was greater than 100 µM in each case. In addition, the IC50 in the data set on NFF [3] is greater than 100 µM.

In the case of `COc1ccc2c(c1O)[C@H](Cc1ccc(O)cc1)NCC2`, the IC50 (in the data set on A549; in the data set with HeLa; with MCF7 [1]; with LNCaP; in the data set with PC-3; in data set [2]) was greater than 100 µM each time. Further, the IC50 in the data set on NFF [3] is greater than 100 µM.

As to `COc1ccc2c(c1O)[C@H](Cc1ccc(O)cc1)N(C)CC2`, the IC50 (in the data set on A549; with HeLa; in the data set with MCF7 [1]; in the data set with LNCaP; with PC-3; in data set [2]) was greater than 100 µM throughout. The molecule also showed an IC50 in the data set on NFF [3] greater than 100 µM.

On to `C[N@@+]1([O-])CCc2cc3c(c4c2[C@H]1Cc1ccccc1-4)OCO3` (stereo in doubt; 3), for which the IC50 in the data set on A549, in the data set on HeLa, in the data set on MCF7 [1], with LNCaP and with PC-3 was greater than 100 µM in each case. For the same molecule, the cytotoxicity at 72 h, 100 µM in [5] came to 61%; in data set [6] it was 83%.

As to `C[N@@+]1([O-])CCc2cc3c(c4c2[C@H]1Cc1ccccc1-4)OCO3.O=C(O)C(F)(F)F` (stereo in doubt; 4), the “inhibition (INH)” value in data set [5] (hek293, 72 h, 100 µM, 72 h) came out at 49%; in the data set on NFF [7], 66%.

In the case of `CC(=O)O[C@H]1C(=O)[C@@]2(C)[C@H]([C@H](OC(=O)c3ccccc3)[C@]3(O)C[C@H](OC(=O)[C@H](O)[C@@H](NC(=O)c4ccccc4)c4ccccc4)C(C)=C1C3(C)C)[C@]1(OC(C)=O)CO[C@@H]1C[C@@H]2O` [PACLITAXEL], the IC50 with A549 was 0.0038 µM; in the data set on HeLa it was 0.0089 µM; with MCF7 [1], 0.0044 µM; in data set [2], 0.0039 µM; in the data set with NFF [3], 0.0047 µM.

On to `CC[C@]1(O)C[C@H]2CN(CCc3c([nH]c4ccccc34)[C@@](C(=O)OC)(c3cc4c(cc3OC)N(C=O)[C@H]3[C@@](O)(C(=O)OC)[C@H](OC(C)=O)[C@]5(CC)C=CCN6CC[C@]43[C@@H]65)C2)C1` [VINCRISTINE SULFATE], for which the IC50 with LNCaP stood at 0.0029 µM; in the data set with PC-3, 0.011 µM.

What is called IC50 is the point on the concentration scale where inhibition reaches its midpoint. The inhibition is the relative decrease from the control value, in per cent. High values mean a strong effect, low ones a weak effect.
